Reference: ChEMBL document CHEMBL5154683, “A 5-FU Precursor Designed to Evade Anabolic and Catabolic Drug Pathways and Activated by Pd Chemistry In Vitro and In Vivo” (J Med Chem, 2022)

Tests used:
HCT-116 [1] = test: Antiproliferative activity against human HCT-116 cells assessed as reduction in cell viability measured after 5 days by PrestoBlue reagent based assay; assay type: functional; conditions: HCT-116, 120 h
Summary of the method: (§1)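 Cells in 10% FBS, 2 mM L-glutamine media at 37 °C, 5% CO₂ (HCT116 in McCoy's 5A, BxPC-3 in RPMI). Seeded at 3000 (HCT116) or 2500 (BxPC-3) cells/well and grown 48 h. Medium then replaced with drug-containing medium, 0.1% DMSO, for 5 d. PrestoBlue 10% v/v added for 1 h, fluorescence read ex 540/em 590 nm. Normalised to DMSO-only wells; sigmoidal variable-slope fit; n = 3.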

BXPC-3 = test: Antiproliferative activity against human BxPC-3 cells assessed as reduction in cell viability measured after 5 days by PrestoBlue reagent based assay; assay type: functional; conditions: BXPC-3, 120 h; summary of the method: as §1
[2] = Prodrug conversion in human liver S9 fraction assessed as DH5FU metabolite formation at 1.6 mM incubated for 1 hr in presence of NADPH by 19F-NMR based analysis; assay type: ADME, subcellular; conditions: s9, 1 h, 1600 µM
Summary of the method: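 Compound added as 150 mM stock in DMSO-d₆, preincubated 5 min at 37 °C with enzyme mixture, then NADPH added (1 mM) and incubated 1 h at 37 °C, 600 rpm; controls without NADPH and without enzymes. Stopped with EtOAc, dried under N₂, redissolved in DMSO-d₆, DH5FU detected by ¹⁹F NMR vs authentic sample.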

HCT-116 [3] = test: Antiproliferative activity against human HCT-116 cells assessed as reduction in cell viability at 100 uM incubated for 5 days in presence of Pd-resins at 0.8 mg/ml by PrestoBlue dye based assay relative to control; assay type: functional; conditions: time 5 day
Summary of the method: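 HCT116 seeded at 750 cells/well and grown 48 h. Medium then replaced with fresh medium with or without Pd resins (20–160 μg per well; 0.2–1.4 mg/mL). Compound added as 5 μL of a 2 mM stock in 2% DMSO/medium, incubated 5 d. PrestoBlue fluorescence read; values normalised to untreated cells within each resin dilution.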

SMILES | EC50 (HCT-116 [1]) [nM] | EC50 (BXPC-3) [nM] | Drug metabolism [2] | Activity (HCT-116 [3]) [%]
O=c1[nH]cc(F)c(=O)[nH]1 [FLUOROURACIL] | 500 | 140 | Metabolite_Detected | 
C#CCn1cc(F)c(=O)[nH]c1=O |  |  | Metabolite_Detected | 14
